Results as given in ChEMBL document CHEMBL2346557 (Bioorg Med Chem, 2013).
Activity calls are given as the source filed them. The rule behind the calls is not given here.

What was measured:
C2C12 = assay: Cytotoxicity against mouse C2C12 cells assessed as cell viability at 0.01 to 100 ug/mL after 24 hrs by MTT assay; assay type: cell-based; details: c2c12, 24 h
How it was run: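 MTT viability run on C2C12 cells grown and treated alongside the NF-κB reporter plates, with drug at 0.01–100 µg/ml and DMSO vehicle. Viability is expressed as percent of untreated cells. A one-way repeated-measures ANOVA tested for a concentration effect.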

[1] = Inhibition of TNFalpha-induced NFkappaB activation in mouse C2C12 cells incubated for 24 hrs prior to TNFalpha induction measured after 24 hrs by luciferase reporter gene assay; assay type: cell-based
How it was run: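 C2C12 myoblasts in growth medium and myotubes in differentiating medium, each stably carrying an NF-κB response element–luciferase reporter. Cells were washed, lysed and luciferase read; TNF-α alone was set as 100%. IC50 was calculated. SD shown.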

[2] = molecular target: T1, Glucocorticoid receptor (Mus musculus) (UniProt P06537); assay: Induction of glucocorticoid receptor nuclear translocation in mouse C2C12 cells at 1 x 10^-5 to 1.69 x 10^-10 M by chemiluminescence assay relative to control; assay type: cell-based
T1 sequence (whole entry): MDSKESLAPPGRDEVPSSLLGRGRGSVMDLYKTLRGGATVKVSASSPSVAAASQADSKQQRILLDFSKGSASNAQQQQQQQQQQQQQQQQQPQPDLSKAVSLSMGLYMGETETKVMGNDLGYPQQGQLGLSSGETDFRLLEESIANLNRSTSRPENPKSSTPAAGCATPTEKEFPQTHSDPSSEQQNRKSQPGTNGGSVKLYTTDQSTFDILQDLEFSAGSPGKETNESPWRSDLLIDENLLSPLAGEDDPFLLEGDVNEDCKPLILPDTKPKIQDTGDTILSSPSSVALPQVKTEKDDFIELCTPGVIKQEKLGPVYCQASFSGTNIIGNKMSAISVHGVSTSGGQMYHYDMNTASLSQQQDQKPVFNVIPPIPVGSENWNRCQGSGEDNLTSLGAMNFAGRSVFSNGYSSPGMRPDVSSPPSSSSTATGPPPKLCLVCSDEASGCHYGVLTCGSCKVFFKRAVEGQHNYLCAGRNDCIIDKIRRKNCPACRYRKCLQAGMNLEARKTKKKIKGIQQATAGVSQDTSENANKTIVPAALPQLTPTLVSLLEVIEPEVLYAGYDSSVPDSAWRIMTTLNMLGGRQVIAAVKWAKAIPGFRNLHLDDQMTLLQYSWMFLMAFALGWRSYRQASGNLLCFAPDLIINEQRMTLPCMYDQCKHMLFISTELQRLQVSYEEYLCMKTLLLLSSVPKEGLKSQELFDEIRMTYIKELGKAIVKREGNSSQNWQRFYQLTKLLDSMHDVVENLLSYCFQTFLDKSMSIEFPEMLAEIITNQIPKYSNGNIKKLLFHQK
How it was run: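 GR nuclear translocation measured by DiscoveRx in PathHunter cells using enzyme-fragment complementation. ProLink-tagged GR recruits a nuclear steroid receptor co-activator peptide fused to the enzyme acceptor, giving a chemiluminescent signal.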

[3] = Clearance in CD1 mouse at 10 mg/kg, iv; assay type: ADME, organism-based; design: dose 10 mg/kg, route intravenous; details: in vivo
How it was run: (§1)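 CD1 mice (n = 3 per compound) given 10 mg/kg as a single tail-vein injection in a pH 7.0 solution of 10% ethanol plus PEG400 (some compounds also with 10% DMSO). Blood was sampled at 0, 5, 15 and 30 min and 1, 2, 4, 8 and 24 h. Parameters were derived from the plasma concentration–time profiles.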

[4] = AUClast in CD1 mouse at 50 mg/kg, po; assay type: ADME, organism-based; design: time 0 - last, dose 50 mg/kg, route oral; details: plasma
How it was run: (§2)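 CD1 mice (n = 3 per compound) were dosed orally at 50 mg/kg as an aqueous emulsion in 30% Labrafil. Blood was drawn at 0, 5, 15 and 30 min and 1, 2, 4, 8 and 24 h. Bioavailability and other parameters were calculated from the plasma profiles and compared against the intravenous arm.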

[5] = Terminal half life in CD1 mouse at 10 mg/kg, iv; assay type: ADME, organism-based; design: dose 10 mg/kg, route intravenous; details: in vivo, read-out: beta t1/2 (converted); how it was run: as §1
Mus musculus [6] = assay: Total unbound AUC (0 to infinity) in CD1 mouse at 10 mg/kg, iv; assay type: ADME, organism-based; design: dose 10 mg/kg, route intravenous; details: in vivo
[7] = Metabolic stability in human liver microsomes assessed as compound remaining at 2 uM measured at 1 hr; assay type: ADME, Microsome; details: read-out: Stability
How it was run: (§3)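 Liver microsomes (human, or male monkey, dog, rat or mouse) at 0.5 mg/mL final with 2 µM compound, 5 mM MgCl2 and 5 mM PBS. The reaction was started with 1 mM NADPH and run at 37 °C. Verapamil was the positive control; water replaced NADPH in the negative control. Read-out was percent parent remaining at 1 h.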

Liver microsomes = assay: Metabolic stability in rat liver microsomes at 2 uM measured at 1 hr; assay type: ADME, Microsome; how it was run: as §3
Mus musculus [8] = assay: Total unbound Cmax in CD1 mouse at 50 mg/kg, po; assay type: ADME, organism-based; design: dose 50 mg/kg, route oral; details: in vivo
[9] = Volume of distribution at steady state in CD1 mouse at 10 mg/kg, iv; assay type: ADME, organism-based; design: dose 10 mg/kg, route intravenous; details: in vivo, read-out: Vdss; how it was run: as §1
Mus musculus [10] = assay: Total unbound AUC (0 to infinity) in CD1 mouse at 50 mg/kg, po; assay type: ADME, organism-based; design: dose 50 mg/kg, route oral; details: in vivo
[11] = Mean residence time in CD1 mouse at 10 mg/kg, iv; assay type: ADME, organism-based; design: dose 10 mg/kg, route intravenous; details: in vivo; how it was run: as §1
[12] = Tmax in CD1 mouse at 10 mg/kg, iv; assay type: ADME, organism-based; design: dose 10 mg/kg, route intravenous; details: in vivo; how it was run: as §1
Mus musculus [13] = assay: Oral bioavailability in CD1 mouse at 50 mg/kg; assay type: ADME, organism-based; details: in vivo; how it was run: as §2
Mus musculus [14] = assay: Total unbound Cmax in CD1 mouse at 10 mg/kg, iv; assay type: ADME, organism-based; design: dose 10 mg/kg, route intravenous; details: in vivo
[15] = Metabolic stability in dog liver microsomes assessed as compound remaining at 2 uM measured at 1 hr; assay type: ADME, Canis lupus familiaris, Microsome; details: read-out: Stability; how it was run: as §3
[16] = Metabolic stability in monkey liver microsomes assessed as compound remaining at 2 uM measured at 1 hr; assay type: ADME, Macaca mulatta, Microsome; details: rhesus monkey, read-out: Stability; how it was run: as §3
[17] = molecular target: T2, Glucocorticoid receptor (Homo sapiens) (UniProt P04150); assay: Transactivation of glucocorticoid receptor in HEK293 cells co-transfected with GRE assessed as induction of GRE-dependent gene expression at 100 ug/ml after 6 hrs by luciferase reporter gene assay; assay type: cell-based
T2 sequence (whole entry): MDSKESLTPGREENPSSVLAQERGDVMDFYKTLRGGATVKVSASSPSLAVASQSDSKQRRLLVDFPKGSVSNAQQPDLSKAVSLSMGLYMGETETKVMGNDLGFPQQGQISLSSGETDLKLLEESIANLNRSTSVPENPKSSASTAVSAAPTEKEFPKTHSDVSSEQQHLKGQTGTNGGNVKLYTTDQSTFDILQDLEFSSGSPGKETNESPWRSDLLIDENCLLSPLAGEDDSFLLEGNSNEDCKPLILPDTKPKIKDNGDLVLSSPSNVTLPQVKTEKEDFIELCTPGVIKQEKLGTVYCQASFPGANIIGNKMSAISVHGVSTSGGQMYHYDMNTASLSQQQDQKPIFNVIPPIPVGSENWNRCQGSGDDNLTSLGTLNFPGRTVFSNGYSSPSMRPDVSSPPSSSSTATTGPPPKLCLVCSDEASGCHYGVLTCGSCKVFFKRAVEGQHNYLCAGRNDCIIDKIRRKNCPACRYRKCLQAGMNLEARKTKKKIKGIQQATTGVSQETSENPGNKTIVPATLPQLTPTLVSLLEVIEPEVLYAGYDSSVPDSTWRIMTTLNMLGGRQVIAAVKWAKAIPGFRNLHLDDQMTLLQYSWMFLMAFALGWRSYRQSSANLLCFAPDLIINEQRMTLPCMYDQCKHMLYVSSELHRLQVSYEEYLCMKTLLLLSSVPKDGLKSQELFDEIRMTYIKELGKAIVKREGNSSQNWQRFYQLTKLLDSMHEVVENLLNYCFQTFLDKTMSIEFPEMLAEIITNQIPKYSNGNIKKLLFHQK
How it was run: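 HEK-293 cells stably transfected with a GRE-driven luciferase reporter were exposed to drug at 0.01–100 μg/ml for 6 h. Cells were washed with PBS and lysed, and luciferase activity was measured by luminometer.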

[18] = Metabolic stability in mouse liver microsomes assessed as compound remaining at 2 uM measured at 1 hr; assay type: ADME, Microsome; details: read-out: Stability; how it was run: as §3
[19] = Tmax in CD1 mouse at 50 mg/kg, po; assay type: ADME, organism-based; design: dose 50 mg/kg, route oral; details: in vivo; how it was run: as §2
[20] = AUClast in CD1 mouse at 10 mg/kg, iv; assay type: ADME, organism-based; design: time 0 - last, dose 10 mg/kg, route intravenous; details: plasma; how it was run: as §1
[21] = Terminal half life in CD1 mouse at 50 mg/kg, po; assay type: ADME, organism-based; design: dose 50 mg/kg, route oral; details: in vivo, read-out: beta t1/2 (converted); how it was run: as §2

SMILES	Activity (C2C12)	EC50 [1] [nM]	Activity [2] [%]	further results
CC[C@@H]1C[C@H]2[C@@H]3CCC4=CC(=O)C=C[C@]4(C)C3=CC[C@]2(C)[C@H]1C(=O)CO	Toxic	89.5	27	–
C[C@]12CCC(=O)C=C1CC[C@@H]1C2=CC[C@@]2(C)[C@H]1CC[C@]2(O)C(=O)CN1CCCC1	–	1850	24.7	–
C[C@@H]1C[C@H]2[C@@H]3CCC4=CC(=O)CC[C@]4(C)C3=CC[C@]2(C)[C@H]1C(=O)CN1CCOCC1	Non-toxic	5240	22.7	–
CCCC[C@@H]1C[C@H]2[C@@H]3CCC4=CC(=O)C=C[C@]4(C)C3=CC[C@]2(C)[C@H]1C(=O)CO	Toxic	> 10000	6.9	–
C[C@@H]1C[C@H]2[C@@H]3CCC4=CC(=O)C=C[C@]4(C)C3=CC[C@]2(C)[C@H]1C(=O)CO	Non-toxic	56.4	54.2	clearance [3]: 48.2 mL/min/kg; AUC(0-t) [4]: 22000 ng·h/mL; half-life [5]: 40 min; fAUC (Mus musculus [6]): 3457 ng·h/mL; remaining at 1 h, 2 µM [7]: ≥ 80%; Stability (Liver microsomes): Unstable; fCmax (Mus musculus [8]): 10203 ng/mL; Vd [9]: 0.874 L/kg; fAUC (Mus musculus [10]): 22031 ng·h/mL; MRT [11]: 17.3 min; Tmax [12]: 5 min; F (Mus musculus [13]): 128%; fCmax (Mus musculus [14]): 8637 ng/mL; remaining at 1 h, 2 µM [15]: ≥ 80%; remaining at 1 h, 2 µM [16]: ≥ 80%; Activity [17]: inactive; remaining at 1 h, 2 µM [18]: 34%; Tmax [19]: 60 min; AUC(0-t) [20]: 3450 ng·h/mL; half-life [21]: 39.5 min
CCCN(CCC)CC(=O)[C@H]1[C@H](C)C[C@H]2[C@@H]3CCC4=CC(=O)CC[C@]4(C)C3=CC[C@@]21C	Non-toxic	723	37.7	–
CC(=O)OCC(=O)[C@@]1(O)CC[C@H]2[C@@H]3CCC4=CC(=O)CC[C@]4(C)C3=CC[C@@]21C	–	–	51.5	Activity [17]: inactive
CC(=O)OCC(=O)[C@H]1[C@H](C)C[C@H]2[C@@H]3CCC4=CC(=O)C=C[C@]4(C)C3=CC[C@@]21C	Non-toxic	54.1	48.8	Activity [17]: inactive
CCCC[C@@H]1C[C@H]2[C@@H]3CCC4=CC(=O)CC[C@]4(C)C3=CC[C@]2(C)[C@H]1C(=O)CO	Toxic	> 10000	8.5	–
C[C@]12C=CC(=O)C=C1CC[C@@H]1C2=CC[C@]2(C)C(C(=O)CO)=CC[C@@H]12	–	495	16.7	–
C[C@@H]1C[C@H]2[C@@H]3CCC4=CC(=O)CC[C@]4(C)C3=CC[C@]2(C)[C@H]1C(=O)CN1CCN(C)CC1	Non-toxic	> 10000	14.7	–
C[C@H]1C[C@H]2[C@@H]3CCC4=CC(=O)C=C[C@]4(C)C3=CC[C@]2(C)[C@@]1(O)C(=O)CO	Non-toxic	–	44.5	–
CCCN(CCC)CC(=O)[C@@]1(O)CC[C@H]2[C@@H]3CCC4=CC(=O)CC[C@]4(C)C3=CC[C@@]21C	–	–	21.8	–
C[C@]12C=CC(=O)C=C1CC[C@@H]1C2=CC[C@@]2(C)[C@H]1CC[C@]2(O)C(=O)CO	–	129	57.6	–
CC(=O)OCC(=O)C1=CC[C@H]2[C@@H]3CCC4=CC(=O)C=C[C@]4(C)C3=CC[C@]12C	–	–	15.3	–
C[C@]12CCC(=O)C=C1CC[C@@H]1C2=CC[C@@]2(C)[C@H]1CC[C@]2(O)C(=O)CN1CCOCC1	–	1740	28.7	–
CN1CCN(CC(=O)[C@@]2(O)CC[C@H]3[C@@H]4CCC5=CC(=O)CC[C@]5(C)C4=CC[C@@]32C)CC1	–	5780	23.5	–
C[C@@H]1C[C@H]2[C@@H]3CCC4=CC(=O)CC[C@]4(C)C3=CC[C@]2(C)[C@H]1C(=O)CN1CCCC1	Non-toxic	–	19.9	–
C[C@]12CCC(=O)C=C1CC[C@@H]1C2=CC[C@@]2(C)[C@H]1CC[C@]2(O)C(=O)CO	–	62.9	49.2	–
